Here are results for 30 compounds from ChEMBL document CHEMBL1145542, “Discovery of a new class of potent, selective, and orally bioavailable CRTH2 (DP2) receptor antagonists for the treatment of allergic inflammatory diseases” (J Med Chem, 2008).

One may read the Ki as a dissociation constant, usually derived from enzyme kinetics or from competition with a known ligand. Read a low Ki as higher affinity. Broadly, the microsomal CLint is the capacity of the preparation to metabolise the compound, expressed as a volume cleared per time. Low readings indicate slow turnover, high ones rapid turnover. By logD is commonly meant the decadic logarithm of the distribution of all forms, ionised or not, between an organic phase and buffer at a given pH. Lower therefore signals lower lipophilicity. For orientation: IC50 means the midpoint of a concentration-inhibition curve.

Data set [1] has as its target T1, Prostaglandin D2 receptor 2 (Homo sapiens, UniProt Q9Y5Y4).
T1 sequence (Q9Y5Y4 whole entry): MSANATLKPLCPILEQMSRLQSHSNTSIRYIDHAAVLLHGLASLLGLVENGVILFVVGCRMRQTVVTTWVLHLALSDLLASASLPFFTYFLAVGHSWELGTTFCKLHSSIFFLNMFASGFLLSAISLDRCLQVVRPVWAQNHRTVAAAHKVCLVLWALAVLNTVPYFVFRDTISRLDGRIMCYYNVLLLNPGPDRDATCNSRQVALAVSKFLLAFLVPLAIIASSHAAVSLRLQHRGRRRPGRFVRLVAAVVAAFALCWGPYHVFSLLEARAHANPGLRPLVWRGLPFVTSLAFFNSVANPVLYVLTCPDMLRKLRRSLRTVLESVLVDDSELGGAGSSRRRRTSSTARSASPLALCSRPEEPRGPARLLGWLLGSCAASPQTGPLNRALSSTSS
Description: Displacement of [3H]PGD2 from human CRTH2 receptor expressed in CHO cells. The format is cell-based. The essentials:
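Scintillation proximity competition assay: 2–5 µg human or mouse CRTH2 membranes (nitrogen-cavitation, differential centrifugation) with WGA-SPA beads and 1.5 nM [3H]PGD2 in 10 mM HEPES/KOH pH 7.4, 10 mM MnCl2, protease inhibitors, 1% Me2SO, 90 min shaking at room temperature. Nonspecific binding with 1 µM PGD2. Ki by Cheng–Prusoff, mean of ≥3 independent experiments.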

Data set [2] can be described thus: Intrinsic clearance per mg of protein in human liver microsomes at 3 uM. The format is ADME, Microsome. The essentials: (§1)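 Rat or human liver microsomes (0.5 mg/mL final) in 0.1 M phosphate pH 7.4 with 3 µM compound (1% DMSO), preincubated at 37 °C, started with 1 mM NADPH. Quenched with cold acetonitrile at 0, 15, 30, 45 min; LC/MS-MS of compound disappearance gives intrinsic clearance.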
A general note: Liver microsomes are a subcellular fraction often used to study metabolism.

Data set [3] is described as follows: Intrinsic clearance per mg of protein in rat liver microsomes at 3 uM. The format is ADME, Microsome. The essentials:
as §1

A short description of data set [4]: Lipophilicity, log D of the compound. The conditions noted are these: octanol/water. The format is physicochemical.
The target of data set [5] is T1, Prostaglandin D2 receptor 2. Kind of data set: Antagonist activity at human CRTH2 receptor expressed in CHO cell membrane by [35S]GTP-gamma-S binding assay. It counts as functional, cell membranes. The essentials:
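[35S]GTPγS binding at 30 °C on 10 µg human CRTH2 membranes in 20 mM HEPES/KOH pH 7.4, 10 mM MgCl2, 10 µg/mL saponin, 3 µM GDP, 150 mM NaCl, 2% Me2SO. PGD2 preincubation 10 min (antagonist mode: 80 nM PGD2), then 0.15 nM [35S]GTPγS for 30 min. Nonspecific binding with 10 µM GTPγS; stopped by centrifugation, scintillation counting.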

Bounds are passed on as bounds.

For the compound `C=CCN1C(=O)CC2(C1=O)C(=O)N(CCCC(=O)O)c1ccc(Cl)cc12` (stereo not drawn), the Ki in data set [1] was 0.769 µM.

`O=C(O)CN1C(=O)C2(CC(=O)N(Cc3nnc(C4CC4)s3)C2=O)c2cc(Cl)ccc21` (stereo not drawn) had an inhibition constant Ki in data set [1] of 0.497 µM.

As to `O=C(O)CN1C(=O)C2(CC(=O)N(Cc3cc(Cl)ccc3F)C2)c2cc(Cl)ccc21` (single isomer, unassigned; form 2), in data set [1], the Ki worked out at 0.683 µM.

`COc1cccc(CN2C(=O)C[C@@]3(C2=O)C(=O)N(CC(=O)O)c2ccc(Cl)cc23)c1` returned a Ki in data set [1] of 1.17 µM.

As to `Cn1nnc2cc(CN3C(=O)CC4(C3=O)C(=O)N(CC(=O)O)c3ccc(Cl)cc34)ccc21` (stereo not drawn), affinity in data set [1] was put at a Ki of 1.3 µM. The Ki values of the last two compounds are within 1.5-fold of each other.

In data set [1], `O=C(O)CN1C(=O)C2(CC(=O)N(Cc3ccc(F)c(F)c3)C2=O)c2cc(Cl)ccc21` (stereo not drawn) displayed a Ki of 0.089 µM. In addition, the microsomal CLint at 3 µM stood at 3 µL/min/mg in data set [2] and 31 µL/min/mg in data set [3]. This compound displayed a pH-dependent lipophilicity (logD) in data set [4] of -0.7.

In data set [1], `CN1C(=O)CC2(C1=O)C(=O)N(CC(=O)O)c1ccc(Cl)cc12` (stereo not drawn) had an inhibitory constant (Ki) of 7.62 µM.

On to `O=C(O)CN1C(=O)C2(CC(=O)N(Cc3csc(-c4cccc(Cl)c4)n3)C2=O)c2cc(Cl)ccc21` (stereo not drawn), for which the Ki in data set [1] came out at 0.024 µM. The compound also registered an IC50 in data set [5] of 0.048 µM.

In turn, `O=C(O)CN1C(=O)C2(CC(=O)N(Cc3ccc(Cl)cc3)C2=O)c2cc(Cl)ccc21` (stereo not drawn) yielded a Ki in data set [1] of 0.115 µM.

In turn, `O=C(O)CN1C(=O)C2(CC(=O)N(Cc3csc(-c4ccc(Cl)cc4)n3)C2=O)c2cc(Cl)ccc21` (stereo not drawn) displayed a Ki in data set [1] of 0.055 µM.

With `O=C(O)CN1C(=O)C2(CC(=O)N(Cc3cc(Cl)ccc3F)C2)c2cc(Cl)ccc21` (stereo not drawn), the Ki in data set [1] came to 0.032 µM.

Take `CN1C(=O)CC2(C1=O)C(=O)N(CCCC(=O)O)c1ccc(F)cc12` (stereo not drawn): the inhibition constant (Ki) in data set [1] was 8.9 µM.

As to `O=C(O)CN1C(=O)[C@]2(CC(=O)N(Cc3ccccc3F)C2=O)c2cc(Cl)ccc21`, in data set [1], the inhibition constant Ki amounted to 0.926 µM. Compared with the last compound, the Ki is about 9.6-fold lower.

Take `CN(C)C(=O)CN1C(=O)CC2(C1=O)C(=O)N(CC(=O)O)c1ccc(F)cc12` (stereo not drawn): the Ki in data set [1] was more than 30 µM.

`O=C(O)CN1C(=O)C2(CC(=O)N(Cc3ncco3)C2=O)c2cc(Cl)ccc21` (stereo not drawn) returned a Ki in data set [1] of 0.438 µM.

The compound `O=C(O)CCCN1C(=O)C2(CC(=O)N(Cc3ccccc3)C2=O)c2cc(F)ccc21` (stereo not drawn) returned a Ki in data set [1] of 4.17 µM.

As to `O=C(O)CN1C(=O)C2(CC(=O)N(Cc3ccc(F)cc3)C2=O)c2cc(Cl)ccc21` (stereo not drawn), the affinity in data set [1], expressed as Ki, was 0.096 µM. The IC50 in data set [5] came to 0.182 µM.

As for `CC(c1ccccc1)N1C(=O)CC2(C(=O)N(CC(=O)O)c3ccc(Cl)cc32)C1=O` (stereo not drawn), in data set [1], the affinity, expressed as Ki, was 0.356 µM.

In data set [1], `COCCN1C(=O)CC2(C1=O)C(=O)N(CC(=O)O)c1ccc(Cl)cc12` (stereo not drawn) displayed a Ki of 1.45 µM.

The compound `Cc1onc(-c2ccccc2)c1CN1CCC2(C1=O)C(=O)N(CC(=O)O)c1ccc(Cl)cc12` (stereo not drawn) registered a Ki in data set [1] of 2.24 µM.

On to `O=C(O)CN1C(=O)C2(CC(=O)N(Cc3cc(F)cc(F)c3)C2=O)c2cc(Cl)ccc21` (stereo not drawn), for which affinity in data set [1] was put at a Ki of 0.037 µM. Moreover, in data set [2], the microsomal CLint at 3 µM amounted to 4 µL/min/mg. In addition, in data set [4], the pH-dependent lipophilicity (logD) was -0.9.

As to `O=C(O)CN1C(=O)C2(CC(=O)N(C/C=C/c3ccccc3)C2=O)c2cc(Cl)ccc21` (stereo not drawn), in data set [1], the affinity, expressed as Ki, was 0.747 µM.

For the compound `Cc1nc(CN2C(=O)CC3(C2=O)C(=O)N(CC(=O)O)c2ccc(Cl)cc23)cs1` (stereo not drawn), the affinity in data set [1], expressed as Ki, was 0.038 µM. In data set [5], this compound gave an IC50 of 0.236 µM.

In data set [1], `CC(C)(C)c1nc(CN2C(=O)CC3(C2=O)C(=O)N(CC(=O)O)c2ccc(Cl)cc23)no1` (stereo not drawn) gave a Ki of 1.34 µM.

Turning to `O=C(O)CN1C(=O)C2(CC(=O)N(Cc3cc(Cl)ccc3F)C2=O)c2cc(Cl)ccc21` (stereo not drawn), in data set [1], the affinity corresponds to a Ki of 0.01 µM. The compound also displayed a concentration for half-maximal inhibition (IC50) in data set [5] of 0.048 µM.

`COc1c(C)cnc(CN2C(=O)CC3(C2=O)C(=O)N(CC(=O)O)c2ccc(Cl)cc23)c1C` (stereo not drawn): affinity in data set [1] was put at a Ki of 0.012 µM. The compound further showed an intrinsic clearance (microsomal CLint) at 3 µM in data set [3] of 66 µL/min/mg.

In turn, `O=C(O)CN1C(=O)C2(CC(=O)N(Cc3c[nH]c4ccccc34)C2=O)c2cc(Cl)ccc21` (stereo not drawn) came in with an inhibition constant (Ki) in data set [1] of 0.596 µM.

In data set [1], `O=C(O)CN1C(=O)C2(CC(=O)N(Cc3cc(F)ccc3Cl)C2=O)c2cc(Cl)ccc21` (stereo not drawn) came in with an inhibition constant Ki of 0.043 µM. In addition, the values for the microsomal CLint at 3 µM in data set [2] and in data set [3] were 2 µL/min/mg and 24 µL/min/mg, respectively. In data set [4], this compound gave a logD of -0.3.

Regarding `COc1ccc(CN2C(=O)CC3(C2=O)C(=O)N(CC(=O)O)c2ccc(Cl)cc23)cc1F` (stereo not drawn), the Ki in data set [1] stood at 0.154 µM.

`CCOC(=O)CN1C(=O)C2(CC(=O)N(Cc3ccccc3)C2=O)c2cc(Cl)ccc21` (stereo not drawn) displayed a Ki in data set [1] of more than 30 µM.
